In the library only some 3.5% were active in any assay of this set; here they are far more common.
MT stabilize HCS: stabilizes microtubules in HeLa cells; 200,000 tested, 0.83% active; % tubulin-high responders, % at 10 µM; AID 2205; HeLa tubulin immunostaining HCS, 24 h; share of cells brighter than vehicle mean+2SD;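 active means plate Z-score above 3 for both tubulin-high and condensed-nucleus cell shares, with cell loss under 80%, at 10 µM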;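 further: anti alpha tubulin signal scored within the nucleus-defined area of each cell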
Yeast life ext: extends the lifespan of yeast; 130,000 tested, 0.68% active; inhibition of the nicotinamide effect, % at 10 µM; S. cerevisiae growth with nicotinamide, OD615; deaD strain in restrictive glucose medium; AID 775;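 active means inhibition above a set limit, placed 3 SD over the median of all compounds, cut at about 26% in these data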;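 further: 0% = nicotinamide-treated wells and 100% = cells grown without nicotinamide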
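assay system = DeaD-strain S. cerevisiae | buffer or medium = restrictive glucose medium | reagent = 1.5 mM nicotinamide | compound = 10 µM single point, 0.25% DMSO | incubation = 48 h compound exposure at 30 °C, humidified | signal = OD615 measurement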
BB579 growth dn: reduces growth of yeast BB579 in restrictive medium; S. cerevisiae BB579 growth, OD615, 48 h; inhibition, % at 10 µM; 140,000 tested, 0.51% active; AID 804;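 active means inhibition above a set limit, 3 SD over the mean compound inhibition, cut at about 44% in these data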
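System: Saccharomyces cerevisiae DeaD strain BB579, replicative lifespan model yeast. Buffer or medium: restrictive glucose-based CSMM-D medium. Doses: one dose, 10 µM compound with 0.25% DMSO. Timing: 4 h preincubation and 48 h exposure at 30 °C. Detection: turbidity as optical density at 615 nm. Benchmarks: amphotericin B 10 µg/mL, positive.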
HMGR II inh: inhibitors of class II HMG-CoA reductase from Enterococcus faecalis | purified E. faecalis HMGR, NADPH absorbance 340 nm kinetic | inhibition, % at 10 µM | 190,000 tested, 0.41% active | AID 1066;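 active means inhibition above a set limit, the median over all tested compounds plus 3 SD, cut at about 9.5% in these data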;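 further: enzyme runs in reverse so mevalonate oxidation gives rising NADPH absorbance; 0% = complete reaction with DMSO and 100% = background rate lacking mevalonate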
RAM inhibit: blocks the yeast RAM network; S. cerevisiae dse1pr::URA3 reporter, 5-FOA growth OD615, 2 d; analog-sensitive cbk1-as2 kinase mutant strain; inhibition, % at 50 µM; 190,000 tested, 1.8% active; AID 868;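 active means inhibition above a set limit, 3 SD over mean compound inhibition, cut at about 8.4% in these data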;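 further: 0% = DMSO-only wells with no growth and 100% = 10 µM 1-NA-PP1 full growth; inhibition rescues growth on 5-FOA so higher OD means more RAM inhibition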
b-catenin transl: alters nuclear translocation of beta-catenin in HeLa cells; immunofluorescence imaging; nuclear translocation activity, % at 5 µM; 190,000 tested, 0.3% active; AID 1665;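 active means nuclear translocation activity above 50% at 5 µM, with a well cell count of 50 or more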;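 further: per-cell ratio of nuclear to cytoplasmic median beta-catenin stain intensity; plate controls were DMSO negative control for no effect and GSK-3 inhibitor IX positive control for full effect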
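Test system: human HeLa cell line; Doses: 5 µM primary, 0.02–20 µM confirmation; Incubation: 24 h compound exposure, 37°C; Detection: beta-catenin immunofluorescence imaging with DAPI; Read-out: beta-catenin nuclear/cytoplasmic ratio, % activation.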
RAM 5-FOA: RAM network inhibitors in efflux-deficient yeast; shares compounds with RAM inhibit; S. cerevisiae efflux-deficient reporter strain, 5-FOA growth OD615, 2 days; max inhibition, %; 1,200 tested, under 10 active; call rule not given here;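 further: plate controls were vehicle for no effect and reference inhibitor for full effect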
* marks the source's active call; other numbers are inactive results.

Results for CCOc1ccc2nc(SCC(=O)c3ccccc3)sc2c1 ?
MT stabilize HCS: 2; Yeast life ext: -9; BB579 growth dn: -78; HMGR II inh: -1; RAM inhibit: 16*; RAM 5-FOA: 2

Results for CCCCn1c(SCc2nc3ccccc3s2)nc2ccccc2c1=O ?
MT stabilize HCS: 5; Yeast life ext: 6; BB579 growth dn: -38; HMGR II inh: -4; RAM inhibit: 13*; b-catenin transl: -1; RAM 5-FOA: 3

Results for Cc1ccccc1/C=C1\CCCc2ccccc2C1=O ?
MT stabilize HCS: 3; BB579 growth dn: 5; HMGR II inh: 1; RAM inhibit: -1; b-catenin transl: -1

Results for CCOC(=O)/C(=N/Nc1ccc(C)cc1)S(=O)(=O)c1ccc(Cl)cc1 ?
MT stabilize HCS: 3; Yeast life ext: -3; BB579 growth dn: -14; HMGR II inh: -3; RAM inhibit: 12*; b-catenin transl: 1; RAM 5-FOA: 1

How did Cc1cccc(NC(=O)CCn2cnnn2)c1 do in these assays?
MT stabilize HCS: 3; HMGR II inh: -8; RAM inhibit: 1; b-catenin transl: 0

How did O=C(Nc1cccc(S(=O)(=O)N2CCCC2)c1)c1cc(-c2ccccn2)nc2ccccc12 do in these assays?
MT stabilize HCS: 4; HMGR II inh: -1; RAM inhibit: 4; b-catenin transl: -2

Results for CO/N=C/C(=N\Nc1ccc(OC)cc1)C(=O)c1ccc(OC)cc1 ?
MT stabilize HCS: 53*; Yeast life ext: -5; BB579 growth dn: -38; HMGR II inh: -1; RAM inhibit: 12*; RAM 5-FOA: 2

How did O=[N+]([O-])c1ccc2[nH]c(O)c(N=NC3CCS(=O)(=O)C3)c2c1 (stereo not drawn) do in these assays?
b-catenin transl: 1

How did O=C(CSc1cccc(C(F)(F)F)c1)Nc1cc(S(=O)(=O)N2CCCC2)ccc1Cl do in these assays?
MT stabilize HCS: 3; Yeast life ext: 11; BB579 growth dn: -51; HMGR II inh: -4; RAM inhibit: 16*; b-catenin transl: -4; RAM 5-FOA: 1

What do the screens show for `Cc1ccc(-c2csc3nnc(SCC(=O)NCc4ccc5c(c4)OCO5)n23)cc1`?
MT stabilize HCS: 3; Yeast life ext: -17; BB579 growth dn: -65; HMGR II inh: -3; RAM inhibit: 1

What do the screens show for `Cc1ccc2nc(-c3ccc(NS(=O)(=O)c4ccccc4)cc3)sc2c1`?
MT stabilize HCS: 3; Yeast life ext: 0; BB579 growth dn: -31; HMGR II inh: 1; RAM inhibit: 3; b-catenin transl: -3

How did O=C(O)/C=C/C(=O)Nc1ccccc1C(=O)OCC(=O)c1ccc2c(c1)OCCO2 do in these assays?
MT stabilize HCS: 4; HMGR II inh: -3; RAM inhibit: 1; b-catenin transl: 2

How did O=C(COC(=O)c1cnccn1)c1cccc([N+](=O)[O-])c1 do in these assays?
b-catenin transl: 0

Results for CC(CCc1ccco1)NC(=O)c1cccc2c1C(=O)N(C1CCCCC1)C2 (stereo not drawn) ?
MT stabilize HCS: 2; HMGR II inh: -2; RAM inhibit: 12*; b-catenin transl: 0; RAM 5-FOA: 1

What do the screens show for `Cc1cc(Br)ccc1OCC(=O)N1CCCCCC1`?
MT stabilize HCS: 2; Yeast life ext: -6; BB579 growth dn: -7; HMGR II inh: -1; RAM inhibit: 21*; RAM 5-FOA: 1

What do the screens show for `Cc1ccc(NC(=O)Cc2ccc(Cl)c(Cl)c2)cc1S(=O)(=O)N(C)C`?
MT stabilize HCS: 2; Yeast life ext: 6; BB579 growth dn: -44; HMGR II inh: -3; RAM inhibit: 12*; b-catenin transl: 1; RAM 5-FOA: 3

Results for COc1cc(NS(=O)(=O)c2ccc(Nc3nc(-c4ccccc4)cs3)cc2)nc(OC)n1 ?
MT stabilize HCS: 2; Yeast life ext: 3; BB579 growth dn: -33; HMGR II inh: -4; RAM inhibit: 11*; b-catenin transl: 1; RAM 5-FOA: 2

Results for O=C(CCc1ccccc1)N1CCN(c2ccc(Cl)cc2)CC1 ?
MT stabilize HCS: 1; Yeast life ext: -1; BB579 growth dn: -8; HMGR II inh: -7; RAM inhibit: 2; b-catenin transl: 4

What do the screens show for `O=C(O)/C=C/C(=O)N(CC1CCCO1)C1CC(=O)N(c2c(Cl)cccc2Cl)C1=O` (stereo not drawn)?
b-catenin transl: 0

Results for CC(C)Sc1nc2ccccc2n1CC(=O)O ?
MT stabilize HCS: 2; HMGR II inh: 1; RAM inhibit: 0; b-catenin transl: 2

Results for CCN(CC)S(=O)(=O)c1cccc(C(=O)OCC(=O)c2ccc3c(c2)OCCO3)c1 ?
MT stabilize HCS: 2; Yeast life ext: 7; BB579 growth dn: -49; HMGR II inh: 0; RAM inhibit: 14*; b-catenin transl: 0; RAM 5-FOA: 5

What do the screens show for `COc1ccc(C(=O)NNC(=O)C(Cc2ccc(O)cc2)NC(=O)c2ccccc2NC(=O)c2ccc(OC)cc2)cc1` (stereo not drawn)?
MT stabilize HCS: 1; Yeast life ext: 6; BB579 growth dn: -27; HMGR II inh: 5; RAM inhibit: 12*; b-catenin transl: -1; RAM 5-FOA: 4

Results for CC1=C(C(=O)OCc2ccccc2)C(c2ccc(C(C)(C)C)cc2)NC(=O)N1CCCCCC(=O)O (stereo not drawn) ?
MT stabilize HCS: 5; Yeast life ext: 6; BB579 growth dn: -45; HMGR II inh: 3; RAM inhibit: 18*; b-catenin transl: -5; RAM 5-FOA: 6

Results for Cc1ccc(C2=NN(Cc3nnc(-c4ccccc4)o3)C(=O)SC2)cc1 ?
MT stabilize HCS: 4; Yeast life ext: 6; BB579 growth dn: -6; HMGR II inh: 2; RAM inhibit: 12*; b-catenin transl: -1; RAM 5-FOA: 3

How did COc1ccc(CCN(Cc2cccs2)S(=O)(=O)c2ccc(C(=O)O)cc2)cc1OC do in these assays?
MT stabilize HCS: 4; HMGR II inh: 2; RAM inhibit: 13*; b-catenin transl: -2; RAM 5-FOA: 2

What do the screens show for `CCCC(=O)OCCNc1cc(SCc2ccco2)c2nonc2c1[N+](=O)[O-]`?
MT stabilize HCS: 2; Yeast life ext: 2; BB579 growth dn: -2; HMGR II inh: 0; RAM inhibit: 14*; b-catenin transl: 2; RAM 5-FOA: 3

Results for O=S1(=O)C=C(Sc2nc3ccccc3s2)c2ccccc21 ?
MT stabilize HCS: 3; Yeast life ext: 69*; BB579 growth dn: -11; HMGR II inh: -1; RAM inhibit: 2; b-catenin transl: 6
